Screens from PubChem.
KCNQ1 block: inhibitors of human KCNQ1 channel, primary screen, cell-based, thallium flux, high-throughput; CHO-K1 KCNQ1, FluxOR thallium flux fluorescence; stronger effect = higher value; Potassium voltage-gated channel subfamily KQT member 1 (Homo sapiens), P51787; B-score at 10 µM; actives 1.3% (n = 310,000); AID 2642, 2010;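 active means compounds whose thallium flux B-score, printed positive for inhibition, exceeds three library SD while starting fluorescence stays within three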;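 further: channel opened by potassium depolarization with thallium stimulus after 20 min compound exposure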
Cl transport mod: KCC2 cotransporter modulators, thallium flux, primary screen, cell-based, HEK293 KCC2, FluoZin-2 fluorescence, MLSMR. Solute carrier family 12 member 5 (Homo sapiens), Q9H2X9. KCC2 cells, thallium flux FluoZin-2 fluorescence. B-score of Tl+ flux slope (higher = more flux/activation; lower = inhibition) at 10 µM. actives 2.2% (n = 190,000). AID 1456, 2008;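 active means thallium flux slope and its plate-corrected score both differing from the plate sample mean at a set confidence after two filtering rounds, in either direction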;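 further: slope of fluorescence scaled to starting intensity during 10 to 20 s after thallium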
Target sequence (Q9H2X9 whole entry, looked up): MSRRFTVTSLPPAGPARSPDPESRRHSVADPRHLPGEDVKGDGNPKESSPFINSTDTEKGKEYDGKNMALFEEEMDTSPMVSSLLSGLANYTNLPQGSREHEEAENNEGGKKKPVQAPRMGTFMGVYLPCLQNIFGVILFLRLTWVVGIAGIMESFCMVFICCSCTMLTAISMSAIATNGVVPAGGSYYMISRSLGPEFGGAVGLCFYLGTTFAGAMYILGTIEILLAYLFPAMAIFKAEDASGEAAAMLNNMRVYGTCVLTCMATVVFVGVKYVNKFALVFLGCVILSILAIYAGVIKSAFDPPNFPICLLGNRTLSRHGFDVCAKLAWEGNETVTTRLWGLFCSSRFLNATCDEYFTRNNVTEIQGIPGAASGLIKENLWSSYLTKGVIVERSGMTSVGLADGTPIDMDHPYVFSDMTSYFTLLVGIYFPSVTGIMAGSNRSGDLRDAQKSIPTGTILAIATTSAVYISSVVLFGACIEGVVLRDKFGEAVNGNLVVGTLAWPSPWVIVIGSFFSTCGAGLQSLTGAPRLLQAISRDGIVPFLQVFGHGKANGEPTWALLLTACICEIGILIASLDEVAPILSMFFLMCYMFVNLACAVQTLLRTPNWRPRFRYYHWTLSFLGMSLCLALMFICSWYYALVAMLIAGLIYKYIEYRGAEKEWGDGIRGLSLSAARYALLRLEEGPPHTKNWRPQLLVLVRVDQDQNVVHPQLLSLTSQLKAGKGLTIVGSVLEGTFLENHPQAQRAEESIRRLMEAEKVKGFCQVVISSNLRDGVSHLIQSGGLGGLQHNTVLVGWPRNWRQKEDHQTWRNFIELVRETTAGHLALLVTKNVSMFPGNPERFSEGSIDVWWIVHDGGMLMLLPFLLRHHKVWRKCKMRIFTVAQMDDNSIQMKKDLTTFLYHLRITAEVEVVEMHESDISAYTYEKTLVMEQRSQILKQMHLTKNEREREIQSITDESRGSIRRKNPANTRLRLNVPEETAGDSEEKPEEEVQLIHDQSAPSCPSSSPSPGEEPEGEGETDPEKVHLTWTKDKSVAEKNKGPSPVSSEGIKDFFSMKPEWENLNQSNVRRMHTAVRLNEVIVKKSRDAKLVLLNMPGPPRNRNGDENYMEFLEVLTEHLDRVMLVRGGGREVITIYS
hERG protect: hERG rescue from dofetilide block, primary screen, cell-based, CHO-hERG, FluxOR thallium flux, dofetilide IC70; Voltage-gated inwardly rectifying potassium channel KCNH2 (Homo sapiens), Q12809; dofetilide IC70 present; activation (rescue from dofetilide block), less the hit threshold, % at 10 µM; actives 0.51% (n = 310,000); AID 1511, 2009;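 active means activation above the mean of controls blocked by dofetilide plus 5 SD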;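 further: thallium influx through hERG after potassium depolarization seen as dye fluorescence rise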
KCNK9 inh: KCNK9 potassium channel inhibitors, primary screen, HEK293 cells, thallium flux | Potassium channel subfamily K member 9 (Homo sapiens), Q9NPC2 | FluxOR thallium flux fluorescence; stronger effect = lower value | B-score at 10 µM | actives 1.2% (n = 310,000) | AID 488922, 2010;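 active means ratio B-score over 3 SD below the library mean, with starting fluorescence within 5 SD of its mean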;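 further: negative B-score means less thallium flux so channel inhibition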
KCNK3 block: human KCNK3 channel inhibitors, primary screen, CHO cells, FluxOR thallium flux, B-score | actives 0.84% (n = 340,000) | FluxOR fluorescence; stronger effect = lower value | Potassium channel subfamily K member 3 (Homo sapiens), O14649 | B-score at 10 µM;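 active means B-score under library mean minus 4 SD, starting fluorescence ratio at most library mean plus 5 SD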;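 further: more negative B-score means stronger inhibition of thallium flux through KCNK3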
KCNQ1 act: potentiators or activators of KCNQ1 channel, primary screen, cell-based, thallium flux, high-throughput. Potassium voltage-gated channel subfamily KQT member 1 (Homo sapiens), P51787. CHO-K1 KCNQ1, thallium flux FluxOR fluorescence; stronger effect = higher value. B-score at 10 µM. actives 0.35% (n = 310,000);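 active means fluorescence ratio B-score, a plate-corrected score, at least three library SD, with initial intensity B-score within 5 SD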
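System: CHO-K1 cells stably expressing KCNQ1 / Medium: assay buffer for compound exposure, DMSO matched across wells / Reagent: thallium- and potassium-containing depolarizing buffer / Compound: one concentration, matched DMSO / Incubation: 20 min compound pretreatment at room temperature / Measured by: kinetic FluxOR fluorescence, 10 s baseline plus 110 s post-stimulus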
KCC2 secondary: KCC2 modulators in sodium-free buffer, confirmation, cell-based, HEK293 KCC2, thallium flux, secondary assay; actives 15% (n = 3,700); shares compounds with Cl transport mod; FluoZin2 fluorescence; stronger effect = higher value; normalised thallium flux (F/F0 slope) at 10 µM; AID 1713, 2009;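 active means thallium flux slope above the same plate's solvent-only control mean plus 3 SD; inconclusive means the two replicate wells disagree; inactive means no significant difference from solvent-only control wells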
KCC2 bumet counter: thallium flux persisting under bumetanide in KCC2 cells, confirmation, counter-screen for KCC2 modulator project, cell-based, HEK293 KCC2, FluoZin2, secondary assay 3; normalized thallium flux at 10 µM; shares compounds with Cl transport mod; actives 49% (n = 3,700); HEK293-KCC2 + bumetanide/ouabain; stronger effect = higher value;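 active means thallium entry rate above the same plate's blocked-transporter control wells by more than 3 SD; inconclusive means the two repeat wells disagree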;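 further: raw slope of fluorescence over initial fluorescence between 10 and 20 s after thallium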
KCC2 secondary2: KCC2 modulators without ouabain present, confirmation, cell-based, HEK293 KCC2, thallium flux, FluoZin2, secondary assay 2; actives 23% (n = 3,700); normalized thallium flux at 10 µM; AID 1715, 2009; thallium flux FluoZin2 fluorescence; actives lie on both sides; F/F0 rise rate, 10–20 s post-thallium; shares compounds with Cl transport mod;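 active means thallium flux slope more than 3 SD above or below the plate's solvent-only control mean, mostly below; inconclusive means the two repeat wells disagreed; inactive means no significant shift from solvent-only controls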;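 further: raw slope with 0.1% DMSO as baseline and bumetanide as block control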
HEK293 Tl flux: thallium flux modulation in parental HEK cells, confirmation, counter-screen for KCC2 modulator project, cell-based, counterscreen 1 | shares compounds with Cl transport mod | actives 46% (n = 3,700) | thallium flux rate (normalised fluorescence) at 10 µM | HEK293 parental cells, thallium flux FluoZin2, ouabain; baseline-ratio fluorescence slope, 10–20 s after thallium;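 active means thallium flux rate significantly above the same plate's solvent-only control wells, beyond their mean plus 3 SD; inconclusive means the two replicate wells gave conflicting results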
KCC2 retest ouab: KCC2 inhibitors and activators, ouabain retest, confirmation, HEK-KCC2 cells; shares compounds with Cl transport mod; HEK293-KCC2, thallium flux FluoZin2 fluorescence; bidirectional: low = inhibitor, high = activator; raw Tl+ flux slope (below DMSO = inhibition, above = activation) at 10 µM; actives 48% (n = 3,700);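 active means thallium flux slope beyond 3 SD from same-plate DMSO control mean in most replicates, usually higher, sometimes lower; inconclusive means repeat tests gave conflicting results; inactive means no significant difference from controls in most replicates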;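 further: slope of initial-normalized fluorescence between seconds 10 and 20 after thallium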
HEK counter2: native HEK Tl+ uptake effects, second counter-screen – HEK cells, counterscreen 2, counter-screen for KCC2 modulator project, confirmation. AID 1718, 2009. actives 33% (n = 3,700). shares compounds with Cl transport mod. HEK293 parental, thallium flux FluoZin-2 fluorescence slope. thallium flux slope at 10 µM;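 active means thallium flux slope above the same plate's solvent-control mean plus 3 SD in both duplicate wells; inconclusive means duplicate wells that disagreed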;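 further: run without ouabain in cells lacking the KCC2 cotransporter; slope of fluorescence scaled to its starting value between 10 and 20 s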
KCNK9 inh conf: KCNK9 potassium channel inhibitors, confirmation, HEK293 cells, thallium flux, duplicate; shares compounds with KCNK9 inh; FluxOR thallium flux fluorescence; inhibition, % at 10 µM; actives 43% (n = 4,900);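 active means thallium signal inhibited by more than 5 SD of the compound-free buffer control wells, on both duplicate plates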;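 further: 0% = assay buffer control wells without compound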
Kir2-1 spec: mouse Kir2.1 channel inhibition, confirmation, selectivity assay for KCNK9 modulator project, cell-based, HEK293, thallium flux; shares compounds with KCNK9 inh; Kir2.1 cells, FluxOR thallium flux fluorescence; inhibition, % at 10 µM; actives 4% (n = 4,900);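 active means thallium signal drop more than 5 SD beyond the mean of the no-compound control wells, seen in both duplicate plates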;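 further: signal is fluorescence rise after thallium addition divided by baseline fluorescence; plate controls were assay buffer only for no effect and full block by chlorpromazine control for full effect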
HEK293 Tl ctr: thallium flux in non-induced HEK293 cells, confirmation, counter-screen for KCNK9 inhibitor project, cell-based, second counter screen, non-induced KCNK9-HEK293; inhibition, % at 10 µM; actives 40% (n = 4,900); FluxOR thallium flux; AID 492997, 2010; shares compounds with KCNK9 inh;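 active means thallium signal drop beyond 5 SD of the untreated control mean, on both duplicate plates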;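 further: plate controls were buffer only IC0 wells for no effect and SID17386958 at its maximal inhibitory level for full effect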
An asterisk follows results filed as active; i = inactive; ? = inconclusive; / = no result shown. Shown are actives, neighbours in structure and some others; about 4.1% of the full set was active somewhere.

SMILES	KCNQ1 block	Cl transport mod	hERG protect	KCNK9 inh	KCNK3 block	KCNQ1 act	KCC2 secondary	KCC2 bumet counter	KCC2 secondary2	HEK293 Tl flux	KCC2 retest ouab	HEK counter2	KCNK9 inh conf	Kir2-1 spec	HEK293 Tl ctr
CC(C)Sc1ncnc2[nH]ncc12	/	/	/	/	i	/	/	/	/	/	/	/	/	/	/
Cc1ccc(NC(=S)NNc2ccc([N+](=O)[O-])cc2S(=O)(=O)Nc2ccccc2C(=O)O)cc1C	i	-6.13*	-11.2	i	i	i	0.00685	0.00468	0.0246*	?	0.0117*	?	i	i	i
Cc1sc(NC(=O)CSC2=NCCS2)nc1-c1ccccc1	i	/	-7.2	i	i	i	0.00783	0.0041	0.0328	0.00394	0.0191	0.0108	/	/	/
O=S(=O)(Nc1nc2ccccc2nc1Nc1cccc(S(=O)(=O)N2CCCCC2)c1)c1ccccc1	i	-3.52*	-21.0	i	i	i	0.0063	0.00677	0.0263	?	?	0.00974	i	i	25.0%*
O=C(N/N=C/c1ccc(-c2cccc(C(F)(F)F)c2)o1)c1cccc(F)c1	i	12*	-18.8	-9.92*	i	i	0.00857	0.016*	0.0331	0.0118*	?	0.0105	i	i	i
N/C(Cc1cccs1)=N\OC(=O)COc1ccccc1Cl	i	/	-15.1	i	i	i	0.00817	0.00537	0.0319	?	0.0183	0.00931	/	/	/
O=C(COc1ccc2c(c1)CCC2)N1CCN(c2ccccc2F)CC1	i	-2.31	-6.3	i	i	i	/	/	/	/	/	/	i	i	i
CCC(C)(C)n1nnnc1C(c1ccc(O)c(OC)c1)N1CCN(c2nc3ccccc3s2)CC1 (stereo not drawn)	i	-4.29*	-9.0	-14.6*	i	i	0.00798	0.00466	0.0228*	0.00701	0.0164*	0.00998	45.5%*	i	27.5%*
CCN1C(=O)[C@@H]2[C@@H](c3ccc(SC4CCCCC4)cc3)N3CCCC[C@@]3(C(=O)OC)[C@@H]2C1=O	i	/	-12.1	i	i	i	/	/	/	/	/	/	/	/	/
O=C(NCCN1CCN(c2cccc(Cl)c2)CC1)Nc1ccccc1	i	/	-10.3	i	i	i	/	/	/	/	/	/	/	/	/
CC(C)NC(=O)c1onc(CSc2ccc(Cl)cc2)c1C(=O)NC(C)C	i	2.39*	-8.5	i	i	i	0.0066	0.00453	0.0272	0.00717	0.017	0.0101	i	i	i
COc1ccc(/C=C2\CCC/C(=C\c3ccc(OC)c(OC)c3OC)C2=O)c(OC)c1OC	i	/	-3.0	i	i	i	/	/	/	/	/	/	i	i	i
CC(C1CC2CCC1C2)n1c(-c2ccco2)n[nH]c1=S (stereo not drawn)	i	21.1*	-3.8	-14.7*	i	i	0.017*	0.0696*	?	0.0284*	0.0557*	0.0161*	62.5%*	i	i
Cc1cccc(-n2c(=S)[nH]c3sc4c(c3c2=O)CCc2ccccc2-4)c1	i	21.4*	3.4	i	i	8*	0.0197*	0.0463*	0.0354	0.0399*	0.0433*	0.0175*	i	i	i
CCC(=O)N(CCC(Cc1ccccc1)c1ccco1)Cc1ccco1 (stereo not drawn)	i	-3.85*	-23.2	-9.92*	i	i	0.0066	0.00264*	0.0288	0.00459*	0.0132*	0.00689*	46.5%*	50.0%*	35.5%*
COc1ccc(OCC(=O)NC(=S)Nc2ccc3c4c(cccc24)CC3)cc1	i	29.2*	2.1	i	i	i	0.0112	0.0785*	0.0352	0.0306*	0.0363*	0.014*	i	i	i
O=[N+]([O-])c1ccc(N2CCN(C(=S)Nc3ccccc3)CC2)cc1	i	-0.602	-16.7	i	i	i	/	/	/	/	/	/	/	/	/
C=CCn1c(SCC(=O)c2ccccc2)nnc1-c1ccc2c(c1)OCO2	/	-2.3	/	/	i	/	0.01	0.00677	0.0331	0.00748	0.0207	?	/	/	/
